Assay outcomes: PubChem, several laboratories
HSF1 inhib – HSF1 inhibition. hit rate 0.77% among 300,000. AID 2098. NIH3T3-HGL HSE-luciferase, MG132-induced, luminescence 8 h; stronger effect = lower value. activity change, negative = inhibition, % at 7.5 µM (by protocol);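 active means more than half of replicate wells show activity change below -50%, luminescence cut by over half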;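 further: luciferase reports HSF-1 transcriptional activity via heat shock element; 0% = median of DMSO wells and -100% = zero luminescence signal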
Hsp70 activator – Hsp70 transcriptional activation, primary screen | hit rate 0.04% among 200,000 | HeLa Hsp70 promoter luciferase reporter, luminescence; scaled: vehicle 0, proteasome-inhibitor control 100% | AID 1203 | activation, % at 10 µM;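 active means activation above the mean across all tested compounds plus 3 SD, cutoff set per campaign, cut at about 5.5% in these data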;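 further: 100% = MG132 at 30 µM as the positive control and 0% = DMSO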
HSV augment – increases HSV replication in cells | maximum fold increase | hit rate 0.005% among 220,000 | AID 1956 | HSV replication augmentation in cells, fold increase; in the data active means maximum fold increase above about 1.5; tested in PC3 cells
Rad51 HR inh – Rad51 (human) homologous recombination inhibition; hit rate 0.085% among 200,000; inhibition, % at 10 µM; hRad51 DNA strand exchange, fluorescence dequenching; Q06609;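 active means inhibition above 40% at the single screening dose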;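 further: 0% = DMSO control wells and 100% = blanks with heterologous ssDNA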
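Material: human Rad51–ssDNA filaments; Probe or stimulus: labelled 47-mer dsDNA for strand exchange; Doses: single 10 µM dose; Incubation: 37 °C 15-min filament assembly, 30-min compound preincubation, 15-min exchange; Technique: FRET fluorescence dequenching, excitation 485 nm, emission 520 nm; Measure: Fluorescence-based percent inhibition, control- and blank-normalised; Benchmarks: plate control and blank wells.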
MDM2 E3 inh – inhibitors of human Mdm2 E3 ubiquitin ligase | cell-based MDM2 ubiquitination luciferase reporter, 2 h; 0 = plate control, 100 = twice control, blank-subtracted | hit rate 0.11% among 210,000 | signal enhancement, % at 5 µM;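 active means signal enhancement of 30% or more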;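 further: luminescence tracks abundance of the self-degrading MDM2-luciferase fusion protein; higher signal means inhibition of MDM2 E3 ligase activity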
Target sequence (Q00987 whole entry, looked up, the tested form may be a part): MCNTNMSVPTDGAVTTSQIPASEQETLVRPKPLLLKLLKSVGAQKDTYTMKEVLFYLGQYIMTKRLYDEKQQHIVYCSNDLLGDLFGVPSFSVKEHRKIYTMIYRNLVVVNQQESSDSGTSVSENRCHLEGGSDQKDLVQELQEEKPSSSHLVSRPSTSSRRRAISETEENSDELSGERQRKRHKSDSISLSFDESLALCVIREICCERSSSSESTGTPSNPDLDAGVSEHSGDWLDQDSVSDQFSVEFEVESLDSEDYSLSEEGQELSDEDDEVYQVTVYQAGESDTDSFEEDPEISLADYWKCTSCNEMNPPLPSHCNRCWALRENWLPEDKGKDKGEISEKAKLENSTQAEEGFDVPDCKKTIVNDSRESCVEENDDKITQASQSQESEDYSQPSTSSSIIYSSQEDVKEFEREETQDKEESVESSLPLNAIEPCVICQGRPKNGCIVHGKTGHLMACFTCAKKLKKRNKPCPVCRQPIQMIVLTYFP
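test system = mammalian cells stably expressing self-ubiquitinating, self-degrading MDM2 E3–luciferase fusion | quantity = 2000 cells/well | incubation = cell settling 4 h, compound treatment 2 h, both 37 °C | signal = luminescence with SteadyLite reagent, 15 min at room temperature | evaluation = % enhancement relative to plate controls after blank subtraction | benchmarks = plate controls and plate blanks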
HSF1 activator – increases HSF-1 driven luciferase reporter signal; activation, % at 9 µM; NIH3T3-HGL HSF-1 luciferase reporter, MG132, 8 h; 100% = twice DMSO control signal; hit rate 1.7% among 300,000;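 active means mean replicate activation of at least 50% with a set share of replicates each reaching 50%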;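 further: 0% = median of the neutral control wells and 100% = twice that signal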
* = called active by the depositor; i = inactive; nt = not tested or not shown. Shown are actives, neighbours in structure and some others; about 2.6% of the full set was active somewhere.

SMILES | HSF1 inhib | Hsp70 activator | HSV augment | Rad51 HR inh | MDM2 E3 inh | HSF1 activator
COc1ccc(NC(=O)CSc2c3c(nc4cc(Cl)ccc24)CCCC3)cc1OC | 74 | 0 | i | 9 | 13 | 128*
Cc1ccc(C)c(NC(=O)c2cc(-c3cc(C)c(C)cc3O)n[nH]2)c1 | -5 | nt | nt | nt | nt | 1
CC(NC1c2ccccc2-c2ccccc21)c1ccccc1 (stereo not drawn) | -4 | nt | nt | nt | nt | 2
CCOC(=O)CSc1nc2ccccc2c(=O)n1Cc1ccco1 | 2 | 0 | i | 2 | 0 | 11
Cc1ccc2c(c1)N(Cc1ccc([N+](=O)[O-])cc1)C=NS2(=O)=O | -65* | nt | nt | nt | nt | -71
N=C1C(c2nc3ccccc3[nH]2)=C(O)CN1c1ccc(CC(=O)O)cc1 | -54* | 0 | i | -2 | -15 | -63
O=C(c1ccccn1)N1CCN(S(=O)(=O)c2ccccc2)CC1 | -5 | 0 | i | 2 | -13 | 4
Cc1ccc(NC(=O)c2cc(S(=O)(=O)N3CCCC3)c[nH]2)c(C)c1 | -1 | nt | nt | nt | nt | -2
Cn1cnnc1SC1c2cccc3cccc(c23)C1NS(=O)(=O)c1ccccc1 (stereo not drawn) | 6 | 0 | i | -6 | -7 | 24
O=C(COC(=O)Cc1c(Cl)cccc1Cl)Nc1ccc(OC(F)(F)F)cc1 | -84* | 0 | i | nt | nt | -86
Cc1ccc(N(CC(=O)NCC2CCCO2)C(=O)CCC(=O)Nc2nccs2)cc1 (stereo not drawn) | -3 | nt | nt | nt | nt | 17
COc1ccc(NC(=O)CN2C(=O)NC(C)(c3ccccc3)C2=O)c(OC)c1 (stereo not drawn) | -5 | nt | nt | nt | nt | -2
CC1CCc2cc(F)ccc2N1S(=O)(=O)c1ccc(Cl)nc1 (stereo not drawn) | -5 | 0 | i | 6 | -17 | -1
Oc1[nH]c2ccc(Br)cc2c1N=NC(=S)NCC1CCCO1 (stereo not drawn) | -8 | nt | i | 13 | 1 | -11
CC(C)(C)NC(=O)CSc1ncnc2c1cnn2-c1ccccc1 | 17 | nt | nt | nt | nt | 12
Cn1c(=O)c(=O)n(C)c2cc(N3CCOCC3)c(NS(=O)(=O)c3ccc(Br)cc3)cc21 | -5 | nt | nt | nt | nt | 6
COCCNC(=O)c1noc2c1CCc1cc(OC)ccc1-2 | 47 | 0 | i | 6 | 16 | 77*
COc1ccc(CCn2c(-c3ccco3)nc3ccccc3c2=O)cc1OC | -11 | 0 | i | 1 | -9 | 2
OCCC1CN(CC2CCCCC2)CCN1C1CCCC1 (stereo not drawn) | -6 | nt | nt | nt | nt | -21
CN(CC1COc2ccccc2O1)C(=O)c1cc(COc2c(F)cccc2F)on1 (stereo not drawn) | 0 | nt | nt | nt | nt | 0
Cc1cc(S(=O)(=O)NCc2ccccc2)ccc1OCC(=O)N1CCCC1 | -2 | nt | nt | nt | nt | 5
CCOc1ccc(C2=Nc3ccccc3C(c3ccc(N4CCOCC4)cc3)=NN2)cc1 | 15 | 0 | nt | nt | -14 | 50
CCn1c(=O)cc(OCC(=O)NCCCN2CCC(C)CC2)c2ccccc21 | 20 | 0 | i | -1 | -8 | 46
O=C(COc1ccc(/C=N/NC(=O)c2ccccc2Br)cc1)Nc1ccccc1 | -5 | nt | nt | nt | nt | -14
Cc1ccc(S(=O)(=O)N(C)c2c(C)ccc(S(=O)(=O)N3CCN(C=O)CC3)c2C)cc1 | 1 | 0 | nt | nt | -1 | -4
SMILES | HSF1 inhib | Hsp70 activator | HSV augment | Rad51 HR inh | MDM2 E3 inh | HSF1 activator
CC(C)CC(NC(=O)C(COC(C)(C)C)NC(=O)C(Cc1ccc(O)cc1)NC(=O)C(CO)NC(=O)C(Cc1c[nH]c2ccccc12)NC(=O)C(Cc1cnc[nH]1)NC(=O)C1CCC(=O)N1)C(=O)N[C@@H](CCCN=C(N)N)C(=O)N1CCCC1C(=O)NNC(N)=O (stereo partly drawn) | nt | nt | i | 0 | nt | nt
O=[N+]([O-])c1ccc(-c2cn(-c3ccccc3F)c(=S)[nH]2)cc1 | 36 | 0 | i | -37 | -11 | 60*
Nc1nc(Nc2ccccc2)sc1C(=O)c1ccccc1 | 25 | nt | i | 20 | -13 | 62*
CC(C)(C)c1ccc(/C=N/N2C(=O)CSC2=S)cc1 | -77* | nt | nt | nt | nt | -79
Cc1c(Cl)cccc1NC(=O)Cc1ccc([N+](=O)[O-])cc1 | 8 | 0 | i | 0 | 18 | 20
O=c1cc(N2CCc3ccccc32)[nH]c(=O)n1-c1ccccc1Cl | -9 | 0 | i | 4 | -8 | -10
CCOc1ccc(-c2nc3ccccc3c(=O)o2)cc1 | 24 | 0 | i | nt | -14 | 55*
COc1ccccc1NC(=S)N=Nc1c(O)[nH]c2ccc(Br)cc12 | 78 | nt | i | -10 | -8 | 86*
COc1ccc(S(=O)(=O)N2CCCC(C(=O)N3CCOCC3)C2)cc1OC (stereo not drawn) | 4 | nt | nt | nt | nt | 2
CCN(CC)C(=O)Cn1nc(-c2ccncc2)nc1SCC(=O)Nc1ccc(OC)cc1 | 24 | nt | nt | nt | nt | 58*
CC(C)(C)NC(=O)C1CC(=O)OC12CCOC(C)(C)C2 (stereo not drawn) | -58* | 0 | i | 9 | -20 | -65
CCC(C(=O)c1ccccc1)P(=O)(NN)c1ccccc1 (stereo not drawn) | -8 | nt | i | 8 | 2 | -5
COn1c(-c2ccccc2)nc2ccc(Cl)cc21 | 32 | 0 | i | -5 | -7 | 66*
CCOc1ccc(/C=N/N2C(=O)C(CC(=O)Nc3ccc(F)cc3F)SC2=NC)cc1OC (stereo not drawn) | 22 | 0 | i | nt | -22 | 60*
CC(=O)C(Cc1ccccc1)NC(=O)CCl (stereo not drawn) | 3 | 0 | i | -12 | -16 | -6
CCOc1ccc(CNC(=O)c2ccc3c(c2)N(CC)CCS3)cc1 | 34 | nt | nt | nt | nt | 55*
O=[N+]([O-])c1ccc(Sc2cccc3cccnc23)c2cccnc12 | 69 | 1 | i | nt | 5 | 110*
O=C(CN(C(=O)c1csnn1)c1cccc(F)c1)NCc1ccc2c(c1)OCO2 | -8 | nt | nt | nt | nt | 1
CCSc1nc2ccccc2n1CC(N)=O | -2 | 0 | i | nt | -20 | -20
O=C(NCc1ccco1)c1cc(-c2cccs2)on1 | 63 | 0 | i | -4 | -18 | 72*
Oc1c(Cl)cc(Cl)cc1C=Nc1cc(C(F)(F)F)ccc1N1CCc2ccccc2C1 | 37 | nt | i | 10 | -26 | 70*
CCCCC1C(=O)CC[C@H]2[C@@H]1CC(=O)[C@@H]2C/C=C\CCCC(=O)O (stereo partly drawn) | 40 | 0 | i | -6 | nt | 72*
CSc1ccc(C2NC(=O)c3ccccc3N2)cc1 (stereo not drawn) | 45 | nt | nt | nt | nt | 69*
C=CCOc1ccc(-c2nc3c(c(=O)[nH]c(=O)n3Cc3ccccc3)n2CCCOC)cc1 | 19 | nt | nt | nt | nt | 63*
CC1CN(C(=O)c2ccc(COc3ccc4ccccc4c3)o2)CC(C)O1 (stereo not drawn) | 21 | 0 | i | 7 | -13 | 38
NNC(=O)c1ccc(O)cc1O | -88* | 0 | i | -5 | 0 | -91
Cc1csc(NC(=O)Nc2cccc(Cl)c2)n1 | 6 | 0 | i | 0 | -26 | 55*
